Activity calls are given as the source filed them. The calls are words filed in the database; no cut-off is given here.
Experiments:
MEF = assay: Inhibition of LPS-induced c-jun mRNA expression in MEF after 90 mins by Northern blot analysis; type: functional, cell-based; conditions: Mus musculus
BMDM [1] = assay: Inhibition of heat-killed Staphylococcus aureus-induced IkappaBalpha mRNA expression in mouse BMDM by Northern blot analysis; type: functional
BMDM [2] = assay: Inhibition of LPS-induced TNF mRNA expression in mouse BMDM up to 3 hrs by Northern blot analysis; type: functional, cell-based
BMDM [3] = assay: Inhibition of LPS-induced IL-12beta mRNA expression in mouse BMDM up to 3 hrs by Northern blot analysis; type: functional, cell-based
BMDM [4] = assay: Inhibition of LPS-induced IkappaBalpha mRNA expression in mouse BMDM up to 3 hrs by Northern blot analysis; type: functional, cell-based
Macrophage [5] = assay: Inhibition of LPS-induced TNF mRNA expression in mouse C57BL/6 mouse alveolar macrophages up to 50 uM by Northern blot analysis; type: functional, cell-based
Epithelial cell [6] = assay: Inhibition of TNF-induced IkappaBbeta expression in human bronchial epithelial cells up to 120 mins by Western blot analysis; type: functional, cell-based
BMDM [7] = assay: Inhibition of LPS-induced c-jun mRNA expression in mouse BMDM up to 3 hrs by Northern blot analysis; type: functional, cell-based
Epithelial cell [8] = assay: Inhibition of TNF-induced IkappaBalpha expression in human bronchial epithelial cells up to 120 mins by Western blot analysis; type: functional, cell-based
[9] = biological target: T1, Inhibitor of nuclear factor kappa-B kinase subunit alpha (Mus musculus) (UniProt Q60680); assay: Inhibition of LPS-induced IkappaBalpha phosphorylation in mouse BMDM measured up to 120 mins by Western blot analysis
T1 sequence (whole entry): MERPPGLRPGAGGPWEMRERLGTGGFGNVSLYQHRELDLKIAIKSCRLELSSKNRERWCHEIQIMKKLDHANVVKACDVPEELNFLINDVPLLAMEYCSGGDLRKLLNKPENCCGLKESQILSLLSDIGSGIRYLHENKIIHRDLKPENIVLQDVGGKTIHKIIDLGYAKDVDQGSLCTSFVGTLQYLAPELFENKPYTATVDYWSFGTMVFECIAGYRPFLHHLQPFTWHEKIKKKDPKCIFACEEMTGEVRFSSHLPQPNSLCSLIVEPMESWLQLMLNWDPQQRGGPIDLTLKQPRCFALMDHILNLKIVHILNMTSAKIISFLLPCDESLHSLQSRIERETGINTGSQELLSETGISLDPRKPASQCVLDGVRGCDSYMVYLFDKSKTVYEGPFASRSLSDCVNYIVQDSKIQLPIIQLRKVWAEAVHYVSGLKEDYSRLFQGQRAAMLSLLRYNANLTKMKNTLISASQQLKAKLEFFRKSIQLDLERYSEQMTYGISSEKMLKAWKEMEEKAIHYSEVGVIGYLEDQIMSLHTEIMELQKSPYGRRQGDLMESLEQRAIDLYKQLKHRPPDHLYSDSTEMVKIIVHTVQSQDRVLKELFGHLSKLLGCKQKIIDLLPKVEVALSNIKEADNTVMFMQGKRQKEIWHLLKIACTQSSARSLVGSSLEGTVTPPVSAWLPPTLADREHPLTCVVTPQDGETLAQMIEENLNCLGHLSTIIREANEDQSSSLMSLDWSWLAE

[10] = biological target: Transcription factor p65 (Mus musculus) (UniProt Q04207); assay: Inhibition of TNF-induced RelA phosphorylation in mouse MEF up to 120 mins by Western blot analysis
Macrophage [11] = assay: Inhibition of LPS-induced IRF-1 mRNA expression in mouse alveolar macrophages after 90 mins by Northern blot analysis; type: functional, cell-based
Macrophage [12] = assay: Inhibition of LPS-induced IkappaBalpha expression in C57BL/6 mouse alveolar macrophages measured up to 120 mins by Western blot analysis; type: functional, cell-based
BMDM [13] = assay: Inhibition of LPS-induced IFNbeta mRNA expression in mouse BMDM up to 3 hrs by Northern blot analysis; type: functional, cell-based
PBMC = assay: Inhibition of LPS-induced TNF mRNA expression in human PBMC up to 50 uM by Northern blot analysis; type: functional, cell-based
[14] = biological target: Transcription factor p65 (Mus musculus) (UniProt Q04207); assay: Inhibition of LPS-induced RelA phosphorylation in [32P]orthophosphate metabolically labelled mouse BMDM assessed as phosphorylated IkappaBbeta/RelA binding measured up to 120 mins in absence of IkappaBalpha by SDS-PAGE and autoradiography
[15] = biological target: T2, Inhibitor of nuclear factor kappa-B kinase subunit alpha (Homo sapiens) (UniProt O15111); assay: Inhibition of IkappaBalpha phosphorylation in human WI38 cells assessed after 2 hrs by Western blot analysis; type: cell-based; conditions: WI-38
T2 sequence (whole entry): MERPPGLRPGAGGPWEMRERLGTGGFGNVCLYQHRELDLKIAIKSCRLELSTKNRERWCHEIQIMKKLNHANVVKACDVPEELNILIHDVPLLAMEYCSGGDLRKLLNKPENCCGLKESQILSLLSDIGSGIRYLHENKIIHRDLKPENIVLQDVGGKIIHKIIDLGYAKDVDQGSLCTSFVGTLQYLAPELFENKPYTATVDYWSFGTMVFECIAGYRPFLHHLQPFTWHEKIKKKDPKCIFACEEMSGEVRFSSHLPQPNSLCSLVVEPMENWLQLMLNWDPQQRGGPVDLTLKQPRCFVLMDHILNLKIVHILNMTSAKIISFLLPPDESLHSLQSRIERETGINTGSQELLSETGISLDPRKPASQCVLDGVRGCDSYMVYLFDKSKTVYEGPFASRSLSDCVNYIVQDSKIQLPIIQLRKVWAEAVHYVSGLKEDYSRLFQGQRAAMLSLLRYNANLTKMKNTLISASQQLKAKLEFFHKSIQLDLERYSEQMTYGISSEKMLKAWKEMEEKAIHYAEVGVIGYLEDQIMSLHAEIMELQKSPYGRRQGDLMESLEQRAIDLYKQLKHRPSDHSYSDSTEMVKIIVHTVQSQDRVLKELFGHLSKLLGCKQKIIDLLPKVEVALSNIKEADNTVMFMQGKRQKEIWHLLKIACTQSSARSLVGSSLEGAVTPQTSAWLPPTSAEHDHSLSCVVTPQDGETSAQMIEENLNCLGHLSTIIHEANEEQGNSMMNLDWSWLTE
Method in brief: (§1)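 WI38 lung fibroblasts and bronchial epithelial cells were stimulated for 2 hours. The same Western blot was probed for PARP cleavage, total IκBα and phosphorylated IκBα.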

BMDM [16] = assay: Inhibition of LPS-induced MCP-1 mRNA expression in mouse BMDM up to 3 hrs by Northern blot analysis; type: functional, cell-based
BMDM [17] = assay: Inhibition of LPS-induced RANTES mRNA expression in mouse BMDM up to 3 hrs by Northern blot analysis; type: functional, cell-based
Mus musculus = species on record: Mus musculus; assay: Inhibition of IKK activity in LPS-induced mouse BMDM assessed as reduction in phosphorylation of RelA treated 2 hrs after LPS challenge measured up to 120 mins by immunoblot analysis
BMDM [18] = assay: Inhibition of LPS-induced IkappaBalpha expression in mouse BMDM measured up to 120 mins by Western blot analysis; type: functional, cell-based
[19] = biological target: T2, Inhibitor of nuclear factor kappa-B kinase subunit alpha (Homo sapiens); assay: Inhibition of IkappaBalpha in human WI38 cells assessed after 2 hrs by Western blot analysis; type: cell-based; conditions: WI-38; method in brief: as §1
BMDM [20] = assay: Inhibition of LPS-induced IP-10 mRNA expression in mouse BMDM up to 3 hrs by Northern blot analysis; type: functional, cell-based

Sequence of Transcription factor p65 (Mus musculus) (Q04207 whole entry): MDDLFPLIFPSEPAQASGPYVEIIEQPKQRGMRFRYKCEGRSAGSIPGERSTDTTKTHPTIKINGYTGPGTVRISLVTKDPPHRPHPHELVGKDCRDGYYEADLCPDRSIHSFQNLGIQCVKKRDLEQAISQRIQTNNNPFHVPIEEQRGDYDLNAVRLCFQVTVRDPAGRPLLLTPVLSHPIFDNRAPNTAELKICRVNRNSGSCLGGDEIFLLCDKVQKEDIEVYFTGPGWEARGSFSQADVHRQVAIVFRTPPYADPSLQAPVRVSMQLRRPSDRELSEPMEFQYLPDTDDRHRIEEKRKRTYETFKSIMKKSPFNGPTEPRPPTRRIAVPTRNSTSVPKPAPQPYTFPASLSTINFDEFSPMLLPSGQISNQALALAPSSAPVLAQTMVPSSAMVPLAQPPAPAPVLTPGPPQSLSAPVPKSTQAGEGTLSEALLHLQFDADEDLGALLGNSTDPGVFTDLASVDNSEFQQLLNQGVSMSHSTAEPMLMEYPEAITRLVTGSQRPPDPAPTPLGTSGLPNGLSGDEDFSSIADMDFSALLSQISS

Activity [9]: Active | Activity [10]: Active | Activity [14]: Active | Activity [15]: Active | Activity (Mus musculus): Active | Activity [19]: Active
Structure (SMILES): CCCCCCCCCC(=O)CC(=O)N[C@H]1CCOC1=O
Activity (MEF): Dose-dependent effect | Activity (BMDM [1]): Active | Activity (BMDM [2]): Dose-dependent effect | Activity (BMDM [3]): Dose-dependent effect | Activity (BMDM [4]): Dose-dependent effect | Activity (Macrophage [5]): Active | Activity (Epithelial cell [6]): Active | Activity (BMDM [7]): Dose-dependent effect | Activity (Epithelial cell [8]): Active | Activity (Macrophage [11]): Dose-dependent effect | Activity (Macrophage [12]): Active | Activity (BMDM [13]): Dose-dependent effect | Activity (PBMC): Active | Activity (BMDM [16]): Dose-dependent effect | Activity (BMDM [17]): Dose-dependent effect | Activity (BMDM [18]): Active | Activity (BMDM [20]): Dose-dependent effect

— ChEMBL document CHEMBL1152866, “Modulation of gene expression via disruption of NF-kappaB signaling by a bacterial small molecule” (Science, 2008)
